Test results from PMC11752056 (Chemical Science, 2025).

What was measured:
[1] = L-cysteine–maleimide conjugation; cited from earlier work
[2] = target: T1, 14-3-3σ (Homo sapiens, UniProt P31947); experiment: Intact MS conjugation of compound to 14-3-3σ; type: biochemical; settings: 14-3-3σ : cyclohexenone : NEM 1:10:10, overnight, 10 °C, BTP buffer pH 7
T1 sequence (P31947 1-231 limits assumed): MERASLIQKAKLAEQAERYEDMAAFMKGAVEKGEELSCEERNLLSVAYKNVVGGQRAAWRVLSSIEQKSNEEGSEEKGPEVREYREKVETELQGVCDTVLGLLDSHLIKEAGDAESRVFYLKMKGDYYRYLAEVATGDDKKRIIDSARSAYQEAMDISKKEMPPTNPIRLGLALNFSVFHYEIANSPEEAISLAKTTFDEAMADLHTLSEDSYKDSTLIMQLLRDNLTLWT
Method in brief: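 Recombinant full-length 14-3-3σ (8 μM) was incubated overnight with 10 eq. (80 μM) of compound, with or without peptide, in 20 mM BTP buffer at pH 7 and 10 °C. Protein species (unmodified, conjugated, crosslinked) were read from deconvoluted intact mass spectra and expressed as percentage conjugation or crosslinking.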

[3] = target: the peptide panel (mutated B-Raf peptides: +5 mutants and histidine scan); experiment: fluorescence polarisation

O=C1C=CC(=O)N1 [maleimide]
reaction rate (k2) [1]: 17.6 ± 0.9 × 10^3 M^−1 s^−1

CCN1C(=O)C=CC1=O [NEM, N-ethylmaleimide]
conjugate formed on co-incubation of cyclohexenone and NEM [2]: exclusively the 14-3-3σ–NEM conjugate

B1: 14-3-3σ (natural protein)
chain: T1 sequence (P31947 1-231 limits assumed)
Kd [3]: 1.8 to 135 µM
